OX1R antag-1: antagonists of human orexin 1 receptor (OX1R). OX1R-expressing cells, FRET antagonist read-out. inhibition, % at 6.6 µM. 1.8% of 330,000 active. AID 485270, 2010; in the data active = inhibition mostly above about 38%, no sharp cut-off; inactive = mostly below about 40%;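 note: 0% = agonist challenge alone and 100% = reference antagonist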
TAAR1 antag: human TAAR1 antagonists, primary screen, Fluo-8 calcium fluorescence, CHO RD-HGA16 cells; Trace amine-associated receptor 1 (Homo sapiens), Q96RJ0; antagonist; inhibition, % at 3 µM; 1.5% of 360,000 active;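 active = inhibition above a per-plate cutoff, the mean inhibition of test compounds on that plate plus 3 SD, cut at about 49% in these data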;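 note: 0% = DMSO plus EC80 beta-PEA response and 100% = DMSO alone without agonist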
Target sequence (Q96RJ0 whole entry, looked up): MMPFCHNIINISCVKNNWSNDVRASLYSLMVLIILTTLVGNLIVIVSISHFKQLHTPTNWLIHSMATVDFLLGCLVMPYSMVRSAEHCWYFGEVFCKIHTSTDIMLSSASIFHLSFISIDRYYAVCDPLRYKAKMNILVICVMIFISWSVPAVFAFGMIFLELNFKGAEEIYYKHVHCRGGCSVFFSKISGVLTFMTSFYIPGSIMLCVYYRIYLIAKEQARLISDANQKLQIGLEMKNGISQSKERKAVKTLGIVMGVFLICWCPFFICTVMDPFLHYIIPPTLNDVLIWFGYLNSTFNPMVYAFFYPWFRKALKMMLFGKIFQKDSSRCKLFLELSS
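System: CHO RD-HGA16 cells bearing hTAAR1. Reagent: EC80 β-phenethylamine stimulus. Schedule: seeding 17-24 h prior, 75-min 37 °C, 30-min RT dye loading. Signal: Fluo-8 intracellular calcium dye fluorescence, real-time kinetic reads. Read-out: % inhibition from peak post-agonist over basal fluorescence ratio. Benchmarks: vehicle wells and EC80 agonist wells. Replicates: n of 1.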
GalR3 antagonist: GalR3 antagonists in HEK293 cells, primary screen, cell-based, fluorescence readout | Galanin receptor type 3 (Homo sapiens), O60755 | HEK293 GalR3-CNG cAMP membrane potential fluorescence; galR3 body fused to GalR1 C-terminus | inhibition, % at 3 µM | 0.44% of 360,000 active | AID 651719, 2012;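 active = inhibition above the screen-wide average plus 3 SD, cut at about 13% in these data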;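 note: forskolin and galanin both at EC90 stimulate the cells; cAMP rise reported by CNG channel membrane potential dye signal; 0% = forskolin plus galanin with DMSO and 100% = forskolin alone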
Target sequence (O60755 1-299 limits assumed): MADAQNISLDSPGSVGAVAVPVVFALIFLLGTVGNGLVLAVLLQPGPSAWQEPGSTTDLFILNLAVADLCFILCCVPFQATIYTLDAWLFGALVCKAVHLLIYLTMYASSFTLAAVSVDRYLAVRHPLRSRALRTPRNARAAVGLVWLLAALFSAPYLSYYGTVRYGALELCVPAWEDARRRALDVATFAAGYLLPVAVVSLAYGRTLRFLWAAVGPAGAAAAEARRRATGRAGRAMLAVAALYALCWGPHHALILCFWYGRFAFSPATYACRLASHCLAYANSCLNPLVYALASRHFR
OX1R antag-2: OX1R (HCRTR1) antagonists, primary screen, fluorescence, CHO/OX1R cells, Fluo-8 calcium, orexin A. Orexin/Hypocretin receptor type 1 (Homo sapiens), O43613. Fluo-8 calcium fluorescence. inhibition, % at 5 µM. 0.43% of 330,000 active;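 active = inhibition above its plate's threshold, mean inhibition of all tested compounds on the plate plus 3 SD, cut at about 37% in these data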;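 note: 0% = orexin A challenge wells and 100% = SB-334867-A antagonist wells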
TAAR1 ag: human TAAR1 agonists, primary screen, Fluo-8 calcium fluorescence, CHO RD-HGA16 cells. 0.99% of 360,000 active. vehicle wells 0%, saturating PEA agonist 100%. activation, % at 3 µM. Trace amine-associated receptor 1 (Homo sapiens), Q96RJ0;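 active = activation above the mean activation of all test compounds in the run plus 3 SD, cut at about 38% in these data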
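Repeats: no replicates (n 1) | Material: CHO-derived RD-HGA16 cells with stable Gα16 and human TAAR1 | Technique: Kinetic Fluo-8 calcium fluorescence | Schedule: 17-24 h seeding, 75 min 37 °C dye, 30 min RT | Evaluation: % activation from peak over basal fluorescence ratio, DMSO-to-PEA scaled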
CHO parental Ca: ATP-evoked calcium signal inhibitors, parental CHO, primary screen, counter-screen for OX1R antagonist project, cell-based, fluorescence, Fluo-8 calcium dye; parental CHO-K1, ATP-induced calcium, Fluo-8 fluorescence; inhibition, % at 5.6 µM; 0.63% of 330,000 active;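 active = inhibition above that plate's mean sample inhibition plus 3 SD, cut at about 26% in these data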;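 note: 0% = ATP-challenged DMSO wells and 100% = DMSO wells without ATP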
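Test system: untransfected parental CHO cell line; also added: ATP stimulus; dosing: 5.6 µM, single dose; signal: calcium-sensitive Fluo-8 fluorescence; measure: percent inhibition of ATP-evoked calcium rise, normalized to controls; benchmarks: low control ATP plus DMSO, high control DMSO only; replication: one well per compound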
TAAR1 nonsel count: nonselective antagonists in TAAR1 counter-screen cells, counter-screen for hTAAR1 antagonist project, cell-based, fluorescence, calcium; shares compounds with TAAR1 antag; 77% of 2,400 active; counterscreen cell line, antagonist mode; inhibition, % at 3 µM; in the data active = inhibition above about 22%;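 note: CHO-Ga16 host cells stimulated with ATP at an EC80 level; 0% = agonist EC80 plus vehicle and 100% = vehicle without agonist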
TAAR1 ant conf: human TAAR1 antagonists, retest of hits, confirmation, cell-based, fluorescence; AID 651785, 2012; inhibition, % at 3 µM; shares compounds with TAAR1 antag; 40% of 2,400 active; TAAR1-expressing cells, fluorescence antagonist read-out; in the data active = inhibition above about 49%;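 note: CHO-Ga16 host cells challenged with agonist PEA near its EC80; 0% = agonist at EC80 plus vehicle and 100% = vehicle with no agonist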
Ga16 nonsel ag: calcium activation in Ga16-expressing cells, counter-screen for TAAR1 antagonist project, cell-based, fluorescence. shares compounds with TAAR1 antag. agonist counterscreen. activation, % at 3 µM. 18% of 2,400 active. AID 651953, 2012; in the data active = activation above about 12%;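 note: 0% = vehicle wells and 100% = saturating stimulus response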
TAAR1 ag count: TAAR1 activation by candidate antagonists – cell-based, fluorescence, counter-screen for TAAR1 antagonist project. activation, % at 3 µM. AID 651955, 2012. shares compounds with TAAR1 antag. 2% of 2,400 active. hTAAR1 cell line, agonist mode; in the data active = activation above about 37%;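 note: CHO cells stably expressing TAAR1 with calcium dye readout; 0% = DMSO vehicle and 100% = full agonist response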
An asterisk follows results filed as active; . = no result given. A selection: hits, their analogues and other compounds. The true share with any hit is near 4.3%.

SMILES	OX1R antag-1	TAAR1 antag	GalR3 antagonist	OX1R antag-2	TAAR1 ag	CHO parental Ca	TAAR1 nonsel count	TAAR1 ant conf	Ga16 nonsel ag	TAAR1 ag count
COc1ccc(Cl)cc1NC(=O)CN(C)C(=O)c1cn(-c2ccccc2)nc1-c1cccnc1	35	58*	-1	-14	13	-22	33*	47	7	5
CC(C)Nc1nnc(SCC(=O)Nc2ccc3c(c2)C(=O)c2ccccc2C3=O)s1	39	68*	-4	-1	22	-4	47*	59*	15*	16
N/C(=N\c1nc2ccccc2o1)NC(=O)c1ccccc1NC(=O)c1ccccc1	19	65*	0	-40	12	-32	33*	37	3	-1
O=C1c2ccc(Oc3cccc([N+](=O)[O-])c3)cc2C(=O)N1c1ccccn1	15	5	-4	-8	1	-16	.	.	.	.
Cc1ccccc1C[n+]1cccc2ccccc21	34	5	-2	0	1	-19	.	.	.	.
Cc1cccc(N2CCN(C(=O)C3CCN(S(=O)(=O)c4cccc5cccnc45)CC3)CC2C)c1 (configuration not stated)	20	75*	6	-11	15	-11	28*	54*	11	9
O=C(C1CCN(S(=O)(=O)c2cccc3nsnc23)CC1)N1CCc2ccccc21	25	15	-4	-14	8	-17	.	.	.	.
O=C(Nc1ccccc1N1CCN(C(=O)c2ccccc2)CC1)c1ccc(Cl)cc1	12	55*	-9	-34	5	-29	24*	46	5	1
CN(Cc1cnn(-c2ccccc2)c1)C(=O)c1cccc(S(=O)(=O)N(C)c2ccccc2)c1	.	63*	-3	.	3	.	35*	42	9	4
O=C(Nc1cccc(NC(=O)c2ccc(-c3ccc(Br)cc3)o2)c1)c1ccco1	18	69*	-4	-3	11	-2	33*	50*	6	1
Cc1c(NC(=O)CSc2ccc(Cl)cc2)cccc1-c1nc2ncccc2o1	13	60*	-3	-37	11	-17	31*	46	11	10
COc1ccc2c(c1)[C@@]1(OCCC=C[C@H]1C)C(=O)N2CC1CC1	.	-6	-9	.	4	.	.	.	.	.
CCCCc1c(-c2ccc(F)cc2)ncn1CCc1ccccc1OC	.	54*	-8	.	26	.	23*	38	3	43*
O=C(Nc1ccc(F)cc1F)Nc1csc2ccccc12	21	-10	1	-8	12	-2	.	.	.	.
COc1ccc(CNC(=O)C(c2ccco2)N(Cc2cccs2)C(=O)Cc2cccs2)cc1 (configuration not stated)	55	75*	1	-12	20	-9	35*	63*	9	7
O=C(N/N=C/c1ccc2ncccc2c1)c1cc(-c2cccs2)nc2ccccc12	62*	57*	1	19	3	-18	27*	44	5	15
CCN(CC)C(=O)Cn1cc(C(=O)C(=O)NCCCN2CCCCC2)c2ccccc21	13	13	0	-22	0	-12	.	.	.	.
C=CCn1cccc(C(=O)Nc2ccc(OCC)cc2)c1=O	10	8	1	-3	2	-13	.	.	.	.
CCOc1ccc2ncc(S(=O)(=O)c3ccccc3)c(N3CCN(c4ccccc4)CC3)c2c1	10	-26	-2	-10	0	-6	.	.	.	.
CCCCCCCCN1C(=O)[C@@H](CC(=O)N2CCSCC2)C[C@@]2(C(=O)OC)C1=C[C@H](C1CCCC1)O[C@@H]2C	.	-30	0	.	0	.	.	.	.	.
O=C(NCc1ccccc1)C1=C[C@@H](c2coc3ccccc3c2=O)C[C@@H](OCc2ccc(CO)cc2)O1	6	52*	1	-20	14	-14	18	21	2	-2
COc1ccc(NC(=O)CC2C(=O)N(C)C(=S)N2CCc2ccccc2F)cc1 (configuration not stated)	4	57*	-4	-21	21	-6	37*	56*	12*	14
O=C(C1=C[C@H](c2ccc(C(F)(F)F)cc2)C[C@H](OCc2ccc(CO)cc2)O1)N1CCN(Cc2ccc3c(c2)OCO3)CC1	16	13	-2	-27	1	-27	.	.	.	.
Cc1nn(-c2ccccn2)c2nc(-c3cccs3)cc(C(=O)NCc3ccco3)c12	26	60*	-2	-28	14	-33	32*	49*	5	4
Clc1cccc(CN2CCCCCC2)c1Cl	3	1	-5	-18	-1	-14	.	.	.	.
Cc1ccc(C)c(Nc2ccc3nonc3c2[N+](=O)[O-])c1	.	-2	-8	.	2	.	.	.	.	.
CC(C)(C)c1ccc(OCc2ccc(C(=O)N/N=C/c3ccc([N+](=O)[O-])cc3)o2)cc1	9	53*	5	-18	13	-15	31*	44	5	8
COC(=O)C[C@H]1CC[C@@H](NS(=O)(=O)c2ccccc2)[C@@H](CO)O1	.	-4	-5	.	1	.	.	.	.	.
